The results in this text go back to ChEMBL document CHEMBL5055645 (J Med Chem, 2021).

Active and inactive are the calls of the source. The rule behind the calls is not given here. Bounds are passed on as bounds.

Data set [1] in a line: In vivo stability in C57BL/6J mouse serum assessed as compound degradation measured at 5 mg/kg, iv after 15 mins by LC/MS/MS analysis. It is filed as ADME, organism-based. Particulars: 0.25 h. The gist of the method: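 Mice (C57BL/6J, 8 weeks old, 20–30 g), 4 male and 4 female per group, given one i.v. dose of 5 mg/kg. Submandibular blood drawn into EDTA tubes at 15 min, 30 min, 1, 2, 4, 8 and 24 h. Plasma protein precipitated with 9:1 acetonitrile/acetic acid on ice, centrifuged, and the supernatant analysed by LC/MS/MS.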

Data set [2] can be described thus: Stability in human serum assessed as compound degradation measured at 2 mg/ml after 24 hrs at 37C by RP-HPLC analysis. It is filed as ADME, cell-free. The gist of the method:
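Peptide at 2 mg/mL final in 25% (v/v) pooled human male AB serum, incubated at 37 °C for 24 h. Samples quenched with equal volume acetonitrile on ice for 20 min and centrifuged at 4 °C. Supernatant diluted to 0.1 mg/mL and run on RP-HPLC. Intact peptide estimated from peak area at 215 nm.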

Data set [3] deals with Mus musculus. Nature of the data set: Hyperglycemic effect in C57BL/6J mouse assessed as increase in blood glucose level at 50 microg/kg, iv measured measured up to 60 mins by intraperitoneal insulin tolerance test. It is filed as functional, organism-based. As to conditions: dose 50.0 µg/kg. The method in brief:
(§1)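 Wild-type 8-week-old female mice weighing 20–30 g, 7 groups of 5. Mice fasted 3 h, then given insulin (0.75 IU/kg). […] Blood glucose read with a glucometer at 15, 30 and 60 min post-injection.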

Data set [4] concerns Mus musculus. Nature of the data set: Hyperglycemic effect in C57BL/6J mouse assessed as increase in blood glucose level at 500 microg/kg, iv measured measured up to 60 mins by intraperitoneal insulin tolerance test. It is filed as functional, organism-based. As to conditions: dose 500.0 µg/kg. The method in brief:
as §1

The test system of data set [5] is Mus musculus. Nature of the data set: Hyperglycemic effect in C57BL/6J mouse assessed as increase in blood glucose level at 500 microg/kg, iv measured measured after 30 mins by intraperitoneal insulin tolerance test. It is filed as functional, organism-based. As to conditions: dose 500.0 µg/kg. The method in brief:
(§2)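 Female C57BL/6J mice, 8 weeks old, 20–30 g, 5 per group. After a 3 h fast they received insulin 0.75 IU/kg, then a single i.v. dose of peptide (50 or 500 μg/kg) or saline. Blood glucose read by glucometer at 15, 30 and 60 min after injection.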

Data set [6] relates to Mus musculus. Nature of the data set: Hyperglycemic effect in C57BL/6J mouse assessed as increase in blood glucose level at 50 microg/kg, iv measured measured after 30 mins by intraperitoneal insulin tolerance test. It is filed as functional, organism-based. Particulars: dose 50.0 µg/kg. The gist of the method:
as §2

Regarding GLUCAGON [listing 1 of 2 here], the Stability entry in data set [1] is “Unstable”. In addition, the Drug degradation in data set [2] was greater than 85%.
Regarding GLUCAGON [listing 2 of 2 here], the outcome in the data set with Mus musculus [3], with Mus musculus [4], in the data set on Mus musculus [5] and in the data set on Mus musculus [6] was Active.
